Experimental data of several laboratories.
Protocols differ between the studies behind these lines.
ADH1 W55R: ADH1 (Saccharomyces cerevisiae, UniProt P00330, W55R)
lecA: PA-I galactophilic lectin (lecA, Pseudomonas aeruginosa, UniProt Q05097)
Chymotrypsinogen A: Chymotrypsinogen A (Bos taurus, UniProt P00766)

| Compound | target | observed | mode | method | pH | Ki [µM] |
| --- | --- | --- | --- | --- | --- | --- |
| NC(=O)C1=CN([C@@H]2O[C@H](COP(=O)(O)OP(=O)(O)OC[C@H]3O[C@@H](n4cnc5c(N)ncnc54)[C@H](O)[C@@H]3O)[C@@H](O)[C@H]2O)C=CC1 | ADH1 W55R | enzyme activity | inhibitor |  |  | 570 |
| O=C(Cn1cc(CCN2CCN(c3cc4c(cc3F)c(=O)c(C(=O)O)cn4C3CC3)CC2)nn1)Nc1ccc(S[C@@H]2O[C@H](CO)[C@H](O)[C@H](O)[C@H]2O)cc1 | lecA | ligand displacement |  | FP |  | 1.48 |
| c1cc2c(cc1C1CCCCC1)c1c3n2CCNC3CCC1 (stereo not drawn) | Amine oxidase [flavin-containing] A (Maoa, Rattus norvegicus, UniProt P21396) | enzyme activity | inhibitor |  | pH 7.5 | 3.6 |
| CCCC[C@H](NC(=O)[C@H](CCC(N)=O)NC(=O)[C@H](CO)NC(=O)CCCCCN)C(=O)N[C@@H](Cc1ccccc1)B(O)O | Chymotrypsinogen A | enzyme activity | inhibitor | fluorescence |  | 0.00377 |
| [N-]=[N+]=NCCC(=O)Nc1ccc(S[C@@H]2O[C@H](CO)[C@H](O)[C@H](O)[C@H]2O)cc1 | lecA | ligand displacement |  | FP |  | 3.96 |
| C/C(=C\C(=O)OCCCCCCCCC(=O)O)C[C@@H]1OC[C@H](C[C@@H]2O[C@H]2[C@@H](C)[C@H](C)O)[C@@H](O)[C@H]1O | Isoleucine--tRNA ligase (ileS, Escherichia coli K-12, UniProt P00956) | enzyme activity | inhibitor | absorbance |  | 0.0008 |
| CCCC[C@H](NC(=O)[C@H](CCC(N)=O)NC(=O)[C@H](CO)NC(=O)[C@H](C)NC(=O)CCCCCN)C(=O)N[C@@H](CCCBr)B(O)O | Chymotrypsinogen A | enzyme activity | inhibitor | fluorescence |  | 0.166 |
| OCC(F)(F)F | ADH1 W55R | enzyme activity | inhibitor |  |  | 74000 |
| [N-]=[N+]=NCC(=O)Nc1ccc(S[C@@H]2O[C@H](CO)[C@H](O)[C@H](O)[C@H]2O)cc1 | lecA | ligand displacement |  | FP |  | 4.16 |
| CCCC[C@H](NC(=O)[C@H](CCC(N)=O)NC(=O)[C@H](CO)NC(=O)[C@H](Cc1ccccc1)NC(=O)CCCCCN)C(=O)N[C@@H](CCCBr)B(O)O | Chymotrypsinogen A | enzyme activity | inhibitor | fluorescence |  | 0.58 |
| O=C(CCCn1cc(CN2CCN(c3cc4c(cc3F)c(=O)c(C(=O)O)cn4C3CC3)CC2)nn1)Nc1ccc(S[C@@H]2O[C@H](CO)[C@H](O)[C@H](O)[C@H]2O)cc1 | lecA | ligand displacement |  | FP |  | 3 |
| CCCC[C@H](NC(=O)[C@H](CCC(N)=O)NC(=O)[C@H](CO)NC(=O)[C@H](C)NC(=O)CCCCCN)C(=O)N[C@@H](Cc1ccccc1)B(O)O | Chymotrypsinogen A | enzyme activity | inhibitor | fluorescence |  | 0.0362 |
